Assay results taken from ChEMBL document CHEMBL4665711, “Synthesis of (Z)-3-(arylamino)-1-(3-phenylimidazo[1,5-a]pyridin-1-yl)prop-2-en-1-ones as potential cytotoxic agents” (Bioorg Med Chem Lett, 2020).
Activity calls are given as the source filed them. The calls are words filed in the database; no cut-off is given here.

Tests used:
[1] = test system: HCT-116; assay: Induction of mitochondrial membrane potential loss in human HCT-116 cells assessed as cells with hyperpolarized mitochondria by measuring decrease in J-aggregates red fluorescence intensity at 1 uM incubated for 48 hrs by JC1 staining based flow cytometry analysis (reference value: 86.42 %); format: functional; design: scale not given: the % may be the effect or the level left
[2] = test system: HCT-116; assay: Induction of cell cycle arrest in human HCT-116 cells assessed as G2/M phase at 2.5 uM incubated for 48 hrs by propidium iodide based flow cytometry analysis (reference value: 15.3 %); format: functional
[3] = test system: HCT-116; assay: Induction of cell cycle arrest in human HCT-116 cells assessed as G2/M phase at 1 uM incubated for 48 hrs by propidium iodide based flow cytometry analysis (reference value: 15.3 %); format: functional
[4] = test system: HCT-116; assay: Cytotoxicity against human HCT-116 cells assessed as induction of cell morphological changes at 0.5 to 2.5 uM incubated for 48 hrs by phase contrast microscopy; format: functional, cell-based; conditions: dose microM 0.5-2.5, time 48.0 hrs
[5] = test system: HCT-116; assay: Induction of ROS production in human HCT-116 cells incubated for 24 hrs by DCFDA staining based fluorescence microscopic analysis; format: functional, cell-based; conditions: dose microM 0.5-2.5, time 24.0 hrs
Outline: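 For intracellular ROS, HCT-116 cells were incubated at 0.5, 1 and 2.5 µM for 24 h and stained with DCFDA. Cells were imaged by fluorescence microscopy, and DCF fluorescence was quantified at 480/535 nm excitation/emission in arbitrary units against control.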

[6] = test system: HCT-116; assay: Induction of cell cycle arrest in human HCT-116 cells assessed as S phase at 0.5 uM incubated for 48 hrs by propidium iodide based flow cytometry analysis (reference value: 7.8 %); format: functional
[7] = test system: HCT-116; assay: Induction of apoptosis in human HCT-116 cells assessed as micronuclei formation at 0.5 to 2.5 uM incubated for 48 hrs by DAPI staining based fluorescence microscopic analysis; format: functional, cell-based; conditions: dose microM 0.5-2.5, time 48.0 hrs
Outline: (§1)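 Nuclear morphology was imaged by fluorescence microscopy using a DAPI filter at 200×; untreated cells served as control.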

[8] = test system: A549; assay: Cytotoxicity against human A549 cells assessed as reduction in cell viability incubated for 48 hrs by MTT assay; format: functional, cell-based; conditions: A549, 48 h
Outline: (§2)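 Cancer cell lines were exposed to drug for 48 h, and the 50% inhibitory concentration was determined. Values are averages of three individual experiments. A549, HCT-116, BT-474 and MDA-MB-231 are human lines; B16F10 is a murine melanoma line.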

[9] = test system: HCT-116; assay: Induction of cell cycle arrest in human HCT-116 cells assessed as G0/G1 phase at 1 uM incubated for 48 hrs by propidium iodide based flow cytometry analysis (reference value: 28.2 %); format: functional
[10] = test system: MDA-MB-231; assay: Cytotoxicity against human MDA-MB-231 cells assessed as reduction in cell viability incubated for 48 hrs by MTT assay; format: functional, cell-based; conditions: MDA-MB-231, 48 h; outline: as §2
[11] = test system: HCT-116; assay: Induction of apoptosis in human HCT-116 cells assessed as late apoptotic cells at 2.5 uM incubated for 48 hrs by annexin-V and propidium iodide staining based flow cytometry analysis (reference value: 1.48 %); format: functional
[12] = test system: HCT-116; assay: Induction of cell cycle arrest in human HCT-116 cells assessed as sub-G1 phase at 1 uM incubated for 48 hrs by propidium iodide based flow cytometry analysis (reference value: 2.1 %); format: functional
[13] = test system: HCT-116; assay: Induction of apoptosis in human HCT-116 cells assessed as late apoptotic cells at 0.5 uM incubated for 48 hrs by annexin-V and propidium iodide staining based flow cytometry analysis (reference value: 1.48 %); format: functional
[14] = test system: HCT-116; assay: Induction of apoptosis in human HCT-116 cells assessed as increase in late apoptotic cells incubated for 48 hrs by annexin-V and propidium iodide staining based flow cytometry analysis; format: functional, cell-based; conditions: dose microM 0.5-2.5, time 48.0 hrs
[15] = test system: HCT-116; assay: Cytotoxicity against human HCT-116 cells assessed as reduction in cell viability incubated for 48 hrs by MTT assay; format: functional, cell-based; conditions: HCT-116, 48 h; outline: as §2
[16] = test system: HCT-116; assay: Induction of apoptosis in human HCT-116 cells assessed as necrotic cells at 2.5 uM incubated for 48 hrs by annexin-V and propidium iodide staining based flow cytometry analysis (reference value: 0.36 %); format: functional
[17] = test system: B16-F10; assay: Cytotoxicity against mouse B16-F10 cells assessed as reduction in cell viability incubated for 48 hrs by MTT assay; format: functional, cell-based; conditions: B16-F10, 48 h; outline: as §2
[18] = test system: HCT-116; assay: Induction of apoptosis in human HCT-116 cells assessed as condensed DNA at 0.5 to 2.5 uM incubated for 48 hrs by DAPI staining based fluorescence microscopic analysis; format: functional, cell-based; conditions: dose microM 0.5-2.5, time 48.0 hrs; outline: as §1
[19] = test system: HCT-116; assay: Induction of apoptosis in human HCT-116 cells assessed as viable cells at 2.5 uM incubated for 48 hrs by annexin-V and propidium iodide staining based flow cytometry analysis (reference value: 96.29 %); format: functional; conditions: read-out: Activity

SMILES: O=C(/C=C\Nc1ccc(Cl)cc1)c1nc(-c2ccc(F)cc2)n2ccccc12
- Activity [1]: 78.07%
- Activity [2]: 15.6%
- Activity [3]: 16.4%
- Activity [4]: Active
- Activity [5]: Dose-dependent effect
- Activity [6]: 7%
- Activity [7]: Active
- IC50 [8]: 5.09 µM
- Activity [9]: 38.7%
- IC50 [10]: 4.25 µM
- Activity [11]: 6.97%
- Activity [12]: 1.9%
- Activity [13]: 5.7%
- Activity [14]: Dose-dependent effect
- IC50 [15]: 1.21 µM
- Activity [16]: 13.3%
- IC50 [17]: 11 µM
- Activity [18]: Active
- viability at 2.5 µM [19]: 77.4%
